What is called MFC is the lowest tested concentration that kills the fungus rather than only halting it. Usually IC50 stands for the concentration at which inhibition is half-maximal. The term MIC denotes the lowest concentration that inhibits growth of the organism. What is called ED50 is the midpoint of the dose-response relation.

Each structure is given as a SMILES string. ≈ marks a conversion by molar mass, not a printed value. Calls of active or inactive are those of the source. The calls are words filed in the database; no cut-off is given here.

Consider six compounds from ChEMBL document CHEMBL2417423, “Synthesis and antifungal activities of miltefosine analogs” (Bioorg Med Chem Lett, 2013).

Assay [1] deals with Aspergillus fumigatus. Briefly: Antifungal activity against Aspergillus fumigatus ATCC 90906 after 48 hrs. As to conditions: ATCC 90906, 48 h. In kind it is functional. Summed up: (§1)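 MIC is the lowest concentration with no detectable growth. MFC: 5 μL from each clear well moved to agar at 35°C, 48 h for Candida spp. and A. fumigatus, 72 h for C. neoformans; lowest concentration that kills. Values are means of three independent experiments (two for one analog).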

Assay [2] deals with HepG2. Briefly: Cytotoxicity against human HepG2 cells after 48 hrs by neutral red. In kind it is cell-based. The following applies: HepG2, 48 h.
Assay [3] deals with Pichia kudriavzevii. Briefly: Antifungal activity against Candida krusei ATCC 6258 after 48 hrs. In kind it is functional. The following applies: ATCC 6258, 48 h. Summed up: as §1
Assay [4] has as its system Candida albicans. Briefly: Antifungal activity against Candida albicans ATCC 90028 after 48 hrs. In kind it is functional. As to conditions: ATCC 90028, 48 h. Summed up: as §1
The subject of assay [5] is Aspergillus fumigatus. Briefly: Antifungal activity against Aspergillus fumigatus ATCC 90906 after 48 hrs by spectrophotometry. It counts as functional. As to conditions: ATCC 90906, 48 h. Summed up:
as §1

Assay [6] has as its system Cryptococcus neoformans. Briefly: Antifungal activity against Cryptococcus neoformans ATCC 90113 after 72 hrs. In kind it is functional. The following applies: ATCC 90113, 72 h. Summed up:
as §1

The subject of assay [7] is Nakaseomyces glabratus. Briefly: Antifungal activity against Candida glabrata ATCC 90030 after 48 hrs by spectrophotometry. The following applies: ATCC 90030, 48 h. In kind it is functional. Summed up:
as §1

The test system of assay [8] is Nakaseomyces glabratus. Briefly: Antifungal activity against Candida glabrata ATCC 90030 after 48 hrs. In kind it is functional. The following applies: ATCC 90030, 48 h. Summed up:
as §1

Assay [9] concerns Candida albicans. Briefly: Antifungal activity against Candida albicans ATCC 90028 after 48 hrs by spectrophotometry. It counts as functional. The following applies: ATCC 90028, 48 h. Summed up: as §1
For assay [10], the system named is Pichia kudriavzevii. Briefly: Antifungal activity against Candida krusei ATCC 6258 after 48 hrs by spectrophotometry. In kind it is functional. The following applies: ATCC 6258, 48 h. Summed up: as §1
The nature of assay [11]: Cytotoxicity against pig LLC-PK11 cells after 48 hrs by neutral red. It counts as cell-based. As to conditions: Sus scrofa, LLC-PK11, 48 h.
In assay [12] the test system is Cryptococcus neoformans. Briefly: Antifungal activity against Cryptococcus neoformans ATCC 90113 after 72 hrs by spectrophotometry. It counts as functional. The following applies: ATCC 90113, 72 h. The method in brief: as §1
The subject of assay [13] is Vero. Briefly: Cytotoxicity against african green monkey Vero cells after 48 hrs by neutral red. It counts as cell-based. The following applies: Chlorocebus sabaeus.
Assay [14] deals with Leishmania donovani. The experiment in a line: Antileishmanial activity against Leishmania donovani in ip dosed mouse model of leishamniasis. It counts as functional.
For assay [15], the system named is Candida albicans. Briefly: Antifungal activity against Candida albicans SC5314 infected in CD-1 mouse assessed as host survival at 5 mg/kg, ip administered 4, 24, 48, 72, and 96 hrs post inoculation measured up to 8 days relative to control. In kind it is functional, organism-based. More on the design: dose 5 mg/kg.
Assay [16] has as its system Pichia kudriavzevii. Briefly: Antifungal activity against Candida krusei ATCC 6258 at 20 ug/ml after 48 hrs. It counts as functional, organism-based.
The subject of assay [17] is Pichia kudriavzevii. The experiment in a line: Antifungal activity against Candida krusei ATCC 6258 at 20 ug/ml after 48 hrs by spectrophotometry. It counts as functional, organism-based.
In assay [18] the test system is Cryptococcus neoformans. Briefly: Antifungal activity against Cryptococcus neoformans ATCC 90113 at 20 ug/ml after 72 hrs. It counts as functional, organism-based.
Assay [19] concerns Candida albicans. Briefly: Antifungal activity against Candida albicans ATCC 90028 at 20 ug/ml after 48 hrs by spectrophotometry. In kind it is functional, organism-based.
Assay [20] relates to Cryptococcus neoformans. The experiment in a line: Antifungal activity against Cryptococcus neoformans ATCC 90113 at 20 ug/ml after 72 hrs by spectrophotometry. In kind it is functional, organism-based.
Assay [21] concerns Candida albicans. The experiment in a line: Antifungal activity against Candida albicans ATCC 90028 at 20 ug/ml after 48 hrs. In kind it is functional, organism-based.

For the compound `CCCCCCCCCCCCCCCCOP(=O)([O-])OCC[N+](C)(C)Cc1ccc(OC)cc1`, the MFC worked out at 7.5 µg/mL (≈ 14.6 µM) in assay [1]; 3.3 µg/mL (≈ 6.42 µM) in assay [3]; 4.2 µg/mL (≈ 8.18 µM) in assay [4]; 4.2 µg/mL (≈ 8.18 µM) in assay [6]; 3.3 µg/mL (≈ 6.42 µM) in assay [8]. Besides, the figures for the IC50 in assay [2], in assay [11] and in assay [13] were 12.9 µg/mL (≈ 25.1 µM), 1.9 µg/mL (≈ 3.7 µM) and above 25 µg/mL, respectively. For the same compound, the MIC in assay [5] was 2.5 µg/mL (≈ 4.87 µM); in assay [7], 2.5 µg/mL (≈ 4.87 µM); in [9], 4.2 µg/mL (≈ 8.18 µM); in assay [10], 2 µg/mL (≈ 3.89 µM); in assay [12], 4.2 µg/mL (≈ 8.18 µM).
Take `CCCCCCCCCCCCCCCCOP(=O)([O-])OCC[N+](C)(C)C` [MILTEFOSINE]: the MFC is 9.2 µg/mL (≈ 22.6 µM) in assay [1]; 3.3 µg/mL (≈ 8.1 µM) in assay [3]; 2.5 µg/mL (≈ 6.13 µM) in [4]; 2.1 µg/mL (≈ 5.15 µM) in assay [6]; 4.2 µg/mL (≈ 10.3 µM) in assay [8]. Further, the IC50 in assay [2] is above 25 µg/mL; in assay [11], 2.7 µg/mL (≈ 6.62 µM); in [13], above 25 µg/mL. In addition, the MIC in assay [5] was determined as 2.9 µg/mL (≈ 7.12 µM); in assay [7], 3.3 µg/mL (≈ 8.1 µM); in [9] it was 2.5 µg/mL (≈ 6.13 µM); in assay [10], 2.5 µg/mL (≈ 6.13 µM); in assay [12], 2.1 µg/mL (≈ 5.15 µM). The compound also showed an ED50 in assay [14] of 7.72 mg/kg. In assay [15], the result was inactive.
As to `CCCCCCCCCCCCCCOP(=O)([O-])OCC[N+](C)(C)Cc1ccccc1`, the half-maximal inhibitory concentration (IC50) in assay [2] is above 25 µg/mL; in [11] it was 10.8 µg/mL (≈ 23.7 µM); in [13], above 25 µg/mL. Further, the MFC is 10 µg/mL (≈ 21.9 µM) in assay [3], 8.3 µg/mL (≈ 18.2 µM) in assay [4], 3.3 µg/mL (≈ 7.24 µM) in assay [6] and 8.3 µg/mL (≈ 18.2 µM) in assay [8]. Besides, the MIC in assay [5] worked out at 10 µg/mL (≈ 21.9 µM); in [7], 8.3 µg/mL (≈ 18.2 µM); in assay [9], 6.7 µg/mL (≈ 14.7 µM); in [10] it was 10 µg/mL (≈ 21.9 µM); in [12], 3.3 µg/mL (≈ 7.24 µM).
Consider `CCCCCCCCCCCCCCCCOP(=O)([O-])OCC[N+](C)(C)Cc1ccc(Cl)cc1`, for which the result in assay [16], in assay [17], in [18], in [19], in assay [20] and in assay [21] was inactive. For the same compound, the minimum fungicidal concentration (MFC) in [1] came to 12.5 µg/mL (≈ 24.1 µM); in [8], 11.2 µg/mL (≈ 21.6 µM). Moreover, the IC50 in assay [2] was 21 µg/mL (≈ 40.5 µM); in [11], 3.2 µg/mL (≈ 6.18 µM); in [13], above 25 µg/mL. In addition, the MIC worked out at 12.5 µg/mL (≈ 24.1 µM) in [5] and 11.2 µg/mL (≈ 21.6 µM) in assay [7].
`CCCCCCCCCCCCCCCCOP(=O)([O-])OCC[N+](C)(C)Cc1ccc([N+](=O)[O-])cc1`: the MFC in assay [1] stood at 7.5 µg/mL (≈ 14.2 µM); in assay [3] it was 3.3 µg/mL (≈ 6.24 µM); in [4], 2.5 µg/mL (≈ 4.73 µM); in [6], 2.5 µg/mL (≈ 4.73 µM); in [8] it was 2.5 µg/mL (≈ 4.73 µM). Moreover, the IC50 in assay [2] was 11.5 µg/mL (≈ 21.8 µM); in [11] it was 1.6 µg/mL (≈ 3.03 µM); in assay [13], above 25 µg/mL. Besides, the MIC in assay [5], in assay [7], in assay [9], in assay [10] and in assay [12] was 2.5 µg/mL (≈ 4.73 µM) throughout.
Turning to `COc1cccc2c1C(=O)c1c(O)c3c(c(O)c1C2=O)C[C@@](O)(C(=O)CO)C[C@@H]3O[C@H]1C[C@H](N)[C@H](O)[C@H](C)O1` [DOXORUBICIN], the IC50 is 0.9 µg/mL (≈ 1.66 µM) in assay [2], 0.7 µg/mL (≈ 1.29 µM) in assay [11] and above 5 µg/mL in [13].
